The test system of series [1] is patients with myelofibrosis. Briefly: MF-associated symptoms. Type of series: in vivo, human. The procedure, abridged: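 Symptoms were self-rated on the Myelofibrosis Symptom Assessment Form at baseline, on Day 1 of Cycles 2 and 4, then every 3 cycles, during daily oral dosing in 28-day cycles. Evaluable patients had ≥1 cycle treated and a baseline symptom score >2. Each symptom was scored for ≥50% reduction, with a subgroup of patients pretreated with a JAK2 inhibitor.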

In series [2] the test system is JAK2^V617F-driven mouse model. Conditions: cited from earlier work.

`C[C@H](Nc1cc(-c2cnn(C)c2)cc(Nc2cnccn2)n1)c1ccc(F)cc1` [NS-018]: the “Reductions in symptom scores achieved in at least some patients” value in series [1] (all symptoms measured) was “up to 100%”. For the same compound, the “Mean MF-SAF scores” value in series [1] (by Week 4, all 8 assessed symptoms, total evaluable population) was “reductions in mean MF-SAF scores”. For the same compound, in series [1] (patients with previous JAK2 inhibitor treatment), the “Mean MF-SAF symptom score” value is recorded as “reduction in mean score for all symptoms”. Moreover, in series [2] (JAK2^V617F-driven mouse model), the Splenomegaly result is “reduced splenomegaly”. Moreover, in series [2] (murine model), the “Leukocytosis, BMF and survival” value is “Improvements”; the “Peripheral blood erythrocyte or platelet counts” value is recorded as “without reducing”.
